The list is not random: actives were taken first. Their share in the collection is about 1.3%.
PLCb3 inh – PLC-beta3 (human) inhibition, primary screen | 370,000 compounds, 0.18% hits | inhibition, % at 12.2 µM | Q01970 | Purified PLC-beta3, fluorogenic substrate, fluorescence | AID 720704; in the data active = inhibition above about 11%
Target sequence (Q01970 whole entry, looked up): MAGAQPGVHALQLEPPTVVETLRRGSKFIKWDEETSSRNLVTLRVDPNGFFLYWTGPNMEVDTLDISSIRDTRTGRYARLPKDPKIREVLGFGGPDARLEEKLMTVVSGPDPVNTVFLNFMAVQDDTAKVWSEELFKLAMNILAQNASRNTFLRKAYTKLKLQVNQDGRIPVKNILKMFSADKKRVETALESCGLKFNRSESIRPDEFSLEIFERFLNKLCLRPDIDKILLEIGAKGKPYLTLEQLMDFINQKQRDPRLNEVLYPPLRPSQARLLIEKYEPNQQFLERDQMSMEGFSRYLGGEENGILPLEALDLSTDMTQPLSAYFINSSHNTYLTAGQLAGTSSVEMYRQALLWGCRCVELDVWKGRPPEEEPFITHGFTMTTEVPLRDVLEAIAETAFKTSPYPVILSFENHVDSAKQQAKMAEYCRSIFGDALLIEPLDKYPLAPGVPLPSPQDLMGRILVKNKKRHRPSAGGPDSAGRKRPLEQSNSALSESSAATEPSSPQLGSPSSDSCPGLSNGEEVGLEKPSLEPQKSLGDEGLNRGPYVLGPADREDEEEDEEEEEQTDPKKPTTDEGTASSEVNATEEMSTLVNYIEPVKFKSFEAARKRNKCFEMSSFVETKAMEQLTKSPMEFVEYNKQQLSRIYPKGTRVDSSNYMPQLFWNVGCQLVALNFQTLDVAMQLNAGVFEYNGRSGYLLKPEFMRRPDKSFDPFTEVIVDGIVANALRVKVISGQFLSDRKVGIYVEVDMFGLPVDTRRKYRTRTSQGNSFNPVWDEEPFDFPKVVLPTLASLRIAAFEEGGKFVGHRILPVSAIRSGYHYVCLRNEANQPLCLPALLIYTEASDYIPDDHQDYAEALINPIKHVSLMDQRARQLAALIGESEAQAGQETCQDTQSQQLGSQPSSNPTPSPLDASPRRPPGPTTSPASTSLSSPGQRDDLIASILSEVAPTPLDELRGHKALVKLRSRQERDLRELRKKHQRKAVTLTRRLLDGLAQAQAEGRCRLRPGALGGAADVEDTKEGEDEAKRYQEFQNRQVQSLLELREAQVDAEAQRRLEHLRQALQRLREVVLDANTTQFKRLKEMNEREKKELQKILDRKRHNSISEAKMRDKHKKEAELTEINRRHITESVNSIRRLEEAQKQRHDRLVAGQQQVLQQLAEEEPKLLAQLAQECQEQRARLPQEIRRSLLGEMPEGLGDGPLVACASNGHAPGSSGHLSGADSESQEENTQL
PLCg1 inh – blocks human PLC-gamma1 enzyme activity; P19174; purified PLC-gamma1, fluorogenic substrate, fluorescence; inhibition, % at 12.2 µM; 370,000 compounds, 0.84% hits
Arrestin-AP2 inh – blocks beta-arrestin peptide binding to AP2 adaptin; FITC-arrestin peptide / GST-AP2 beads, flow cytometry; AP2 beta2 appendage carries R879A mutation; inhibition, % at 10 µM; 340,000 compounds, 0.31% hits;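 active = inhibition above a set limit, near 3 SD of compounds lacking own fluorescence, cut at about 54% in these data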
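System: GST-AP2 R879A glutathione beads. Medium: PBS with 0.05% Tween 20 and 0.1% BSA. Also added: FITC-arrestin peptide, 50 nM. Incubation: 12 min plus 1 h, RT. Measured by: high-throughput flow cytometry of beads, ex 488, em 535 nm. Evaluation: percent drop in bead-associated FITC signal.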
NTR1 ag – agonists of human neurotensin receptor NTR1; NTR1-U2OS beta-arrestin-GFP spot imaging, agonist mode; AID 493036; activation, % at 20 µM; 330,000 compounds, 0.17% hits;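 active = activation at or above 40% of the spot to cytoplasm intensity ratio, with at least 20 cells analyzed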
PLCgamma1 ctr – PLC-gamma1 inhibition, counter-screen for PLC-beta3 hits | 3,300 compounds, 3.1% hits | shares compounds with PLCg1 inh | purified PLC-gamma1, fluorogenic substrate, fluorescence | inhibition, % at 12.3 µM
PLCb3 confirm – confirmation of human PLC-beta3 inhibitors. inhibition, % at 12.3 µM. 3,300 compounds, 1% hits. purified PLC-beta3, fluorogenic substrate fluorescence. shares compounds with PLCg1 inh; in the data active = inhibition above about 11%
Of the large screens only hits and unclear results are named; the others gave an inactive call (follow-up assays come after a bar, where shown). Rule as the data show it, unless noted: active = inhibition above about 9.5%; inactive = the rest.

Cc1ccc(CNS(=O)(=O)c2ccc([N+](=O)[O-])cc2)cc1	PLCg1 inh 12.2 | PLCgamma1 ctr inactive | PLCb3 confirm inactive
CC(Oc1ccccc1)C(=O)Nc1cccc(NC(=O)c2ccco2)c1 (stereo not drawn)	PLCg1 inh 11 | PLCgamma1 ctr inactive | PLCb3 confirm inactive
COc1ccc(S(=O)(=O)N2CCN(CCOc3ccc(Br)cc3)CC2)cc1OC	PLCg1 inh 11 | PLCgamma1 ctr inactive | PLCb3 confirm inactive
CCN=C1NC(CCc2ccccc2)C(C(=O)OC)=C(C)N1Cc1ccc(C(F)(F)F)cc1 (stereo not drawn)	none (no result: Arrestin-AP2 inh, NTR1 ag)
COc1ccc(S(=O)(=O)N(CC(=O)NC(C)C)Cc2ccccc2)cc1	none
CCCCn1cc([N+](=O)[O-])nc1C	none
Nc1[nH][nH]c(=O)c1N=Nc1cccc(Cl)c1	PLCb3 inh 11.2, PLCg1 inh 11.4 | PLCgamma1 ctr inactive | PLCb3 confirm inactive
C=CCN1[C@H](CO)[C@H](c2ccc(C#CC3(O)CCCC3)cc2)[C@@H]1C#N	none (no result: Arrestin-AP2 inh, NTR1 ag)
CN1C(=O)[C@@]2(C3=C(CCCC3=O)OC3=C2C(=O)OC2(CCCCC2)C3)c2ccccc21	none (no result: Arrestin-AP2 inh, NTR1 ag)
O=C(NCCNC(=O)c1cc(OCC(F)(F)F)ccc1OCC(F)(F)F)Nc1ccc(OC(F)(F)F)cc1	PLCg1 inh 11.9 | PLCgamma1 ctr inactive | PLCb3 confirm inactive
Cc1[nH]c(=O)[nH]c(=O)c1Sc1ccccc1[N+](=O)[O-]	PLCg1 inh 12 | PLCgamma1 ctr inactive | PLCb3 confirm inactive
Cc1onc(-c2c(F)cccc2Cl)c1C(=O)N1CCCCC1	none
FC(F)(F)C1=CC(c2ccc(Cl)cc2)=NCCN1	PLCg1 inh 11.4 | PLCgamma1 ctr inactive | PLCb3 confirm inactive
O=C(COC(=O)Cn1cnc2ccccc21)Nc1ccc(Br)cc1	none (no result: Arrestin-AP2 inh, NTR1 ag)
CN(C)CCCNS(=O)(=O)c1ccc(NC2CCCCCC2)c([N+](=O)[O-])c1	PLCg1 inh 15 | PLCgamma1 ctr inactive | PLCb3 confirm inactive
CC(C)(C)c1ccc(/C=N/NC(=O)C[n+]2ccccc2)cc1	PLCg1 inh 9.9 | PLCgamma1 ctr inactive | PLCb3 confirm inactive
CCCC[C@@H](CCCc1ccc(F)cc1)CCC(=O)N(c1ccccc1)c1ccccc1	none (no result: Arrestin-AP2 inh, NTR1 ag)
CN1C(=O)C(O)(CC(=O)/C=C/c2ccco2)c2ccccc21 (stereo not drawn)	PLCb3 inh 14 | PLCgamma1 ctr inactive | PLCb3 confirm inactive
COc1ccc(S(=O)(=O)N(CCc2ccccc2)CC(=O)NC(C)C)cc1	PLCg1 inh 10.7 | PLCgamma1 ctr inactive | PLCb3 confirm inactive
CCOC(=O)C1CCN(C(=O)C(C)(C)NC(=O)Nc2ccc(N(C)C)cc2)CC1	none (no result: Arrestin-AP2 inh, NTR1 ag)
O=C(CNCCC1=CCCCC1)Nc1ccccc1N1CCCCC1	PLCg1 inh 12 | PLCgamma1 ctr inactive | PLCb3 confirm inactive
CCN(CC)S(=O)(=O)c1ccc(NC(=O)COC(=O)CCc2cc(OC)c(OC)c(OC)c2)cc1	PLCb3 inh 11 | PLCgamma1 ctr inactive | PLCb3 confirm inactive
N=c1c(C(=O)NCc2ccccc2)cc2c(=O)n3ccccc3nc2n1Cc1ccco1	none
CCOC(=O)N1CCN(C(=O)CN(c2ccc(OC)cc2)S(C)(=O)=O)CC1	PLCb3 inh 11 | PLCgamma1 ctr inactive | PLCb3 confirm inactive
CCOC(=O)C1CCN(C(=O)c2ccc(Br)o2)CC1	PLCg1 inh 10 | PLCgamma1 ctr inactive | PLCb3 confirm inactive
CN1CC[C@]2(CCN3CCc4c(oc5ccccc45)[C@@H]3C2)N(C)C1=O	PLCb3 inh 25 | PLCgamma1 ctr inactive | PLCb3 confirm inactive
Cc1ccc(-c2nnc(SCC(=O)NC3CCCC3)n2C)cc1	PLCg1 inh 10.8 | PLCgamma1 ctr inactive | PLCb3 confirm inactive
COC(=O)[C@]12C[C@H](CC(=O)NCC3CCCCC3)C(=O)N(Cc3ccc(Cl)cc3Cl)C1=C[C@H](C1CCCC1)O[C@@H]2C	none (no result: Arrestin-AP2 inh, NTR1 ag)
Cc1[nH]n(-c2ccccc2)c(=O)c1C(c1cccc([N+](=O)[O-])c1O)c1c(C)[nH]n(-c2ccccc2)c1=O	PLCb3 inh 14, PLCg1 inh 31 | PLCgamma1 ctr inactive | PLCb3 confirm inactive
CCOC(=O)C1=C(COC(=O)CSc2ccc(C)cc2C)NC(=O)NC1C (stereo not drawn)	none
CCCC1CCC2(CCC(=O)N2CCOC)CC1 (stereo not drawn)	none (no result: Arrestin-AP2 inh, NTR1 ag)
C=CCN1[C@@H](C)COc2cccc(F)c2S1(=O)=O	none (no result: Arrestin-AP2 inh, NTR1 ag)
COC(=O)c1cc2c(c3c4cc(C)ccc4n(S(=O)(=O)c4ccc(C)cc4)c13)C(=O)N(C)C2	none (no result: Arrestin-AP2 inh, NTR1 ag)
CCN(CC)CCCn1c2c(c(SCC(=O)Nc3cc(C)cc(C)c3)nc1=O)CCC2	PLCg1 inh 13 (no result: Arrestin-AP2 inh, NTR1 ag) | PLCgamma1 ctr inactive | PLCb3 confirm inactive
O=C(Cc1cccs1)Nc1ccc(F)c(S(=O)(=O)N2CCOCC2)c1	PLCg1 inh 9.9 | PLCgamma1 ctr inactive | PLCb3 confirm inactive
C[C@H]1[C@@H]2C[C@@]3(O[C@H](c4ccc(C(F)(F)F)cc4)N=C3C[C@@H]1c1ccccc1)N(Cc1ccncc1)C2=O	none (no result: Arrestin-AP2 inh, NTR1 ag)
O=S1(=O)CCN(CCc2ccccc2)CC1	PLCb3 inh 12 (no result: Arrestin-AP2 inh, NTR1 ag) | PLCgamma1 ctr inactive | PLCb3 confirm inactive
Cc1cc(C)c(S(=O)(=O)N2CCCCC2)c(C)c1N(C)S(=O)(=O)c1ccccc1	PLCg1 inh 10.6 | PLCgamma1 ctr inactive | PLCb3 confirm inactive
C=CC[C@@H](CC(=O)N(CCO)Cc1ccccc1)C(=O)NC[C@H](OC(=O)[C@@H](CC=C)Cc1ccc(F)cc1)c1ccccc1	PLCg1 inh 10 (no result: Arrestin-AP2 inh) | PLCgamma1 ctr inactive | PLCb3 confirm inactive
CC(=O)OCC(=O)Nc1ccc(Cl)cc1Cl	PLCg1 inh 10.3 | PLCgamma1 ctr inactive | PLCb3 confirm inactive
O=C(Nc1ncc([N+](=O)[O-])s1)C1CCN(S(=O)(=O)c2cnc[nH]2)CC1	PLCb3 inh 13 | PLCgamma1 ctr inactive | PLCb3 confirm inactive
Cc1[nH]c2ccccc2c1/C=N/Nc1nncn1N	PLCg1 inh 9.9 | PLCgamma1 ctr inactive | PLCb3 confirm inactive
O=C(Nc1ccc(F)c(Cl)c1)c1cc(C2CCCN(S(=O)(=O)c3cccc4cccnc34)C2)on1 (stereo not drawn)	PLCb3 inh 11 (no result: Arrestin-AP2 inh, NTR1 ag) | PLCgamma1 ctr inactive | PLCb3 confirm inactive
Cc1[nH]c(=O)c(C#N)c(C)c1Cc1ccc(Cl)cc1Cl	none
Cn1c(SCC(=O)NCC2CCCO2)nnc1-c1ccc(S(=O)(=O)N2CCCC2)cc1 (stereo not drawn)	PLCg1 inh 9.8 | PLCgamma1 ctr inactive | PLCb3 confirm inactive
CCOC(=O)C(Sc1nn(C)c(=S)s1)C(C)=O (stereo not drawn)	PLCb3 inh 10.9 | PLCgamma1 ctr inactive | PLCb3 confirm inactive
O=C(NCCc1c[nH]c2ccccc12)OCc1cn(Cc2ccccc2C(F)(F)F)nn1	none (no result: Arrestin-AP2 inh, NTR1 ag)
Cc1ccc(S(=O)(=O)NCC(=O)N2CCN(c3ccccn3)CC2)cc1C	none (no result: Arrestin-AP2 inh, NTR1 ag)
COc1ccc(C(CCOC(=O)Oc2ccccc2)c2cc(OC)cc(OC)c2)cc1 (stereo not drawn)	none (no result: Arrestin-AP2 inh, NTR1 ag)
Cc1ccccc1NC(=S)NCCC(c1ccccc1)c1ccccc1	PLCg1 inh 10 | PLCgamma1 ctr inactive | PLCb3 confirm inactive
COc1cccc(-c2ccc(CC[C@H]3O[C@H]4CC[C@@H](CO)O[C@H]4C[C@H]3NC(=O)c3cnccn3)cc2)c1	none (no result: Arrestin-AP2 inh, NTR1 ag)
Cc1cc(C)c(S(=O)(=O)N2CCOCC2)c(C)c1N(C)S(=O)(=O)c1ccccc1	none
COc1cc(/C=C2/C(=O)CNC2=O)ccc1O	none

Assay outcomes from PubChem BioAssay.
